According to ChEMBL document CHEMBL3259520, “Structure-activity relationships studies of quinoxalinone derivatives as aldose reductase inhibitors” (Eur J Med Chem, 2014):

How the values were obtained:
[1] = target: Aldo-keto reductase family 1 member B1 (Rattus norvegicus) (UniProt P07943); assay: Inhibition of Wistar rat eye lens aldose reductase-2 using D-L glyceraldehyde as substrate assessed as oxidation of NADPH at 10 uM preincubated for 10 mins followed by substrate addition measured for 4 mins by spectrophotometric analysis relative to control
Summary of the method: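 ALR2 was taken from Wistar rat lens homogenate. It was fractionated with ammonium sulfate (40% and 50% supernatants, then a 75% cut), dissolved in 0.05 M NaCl, dialyzed and stored at −20 °C. The 1 mL assay ran at 30 °C with 0.10 mM NADPH solution, 0.1 M sodium phosphate pH 6.2 and D,L-glyceraldehyde substrate. Compounds were in DMSO diluted with water, 10^-5 M final, with a substrate-free blank rate subtracted.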

[2] = target: Aldo-keto reductase family 1 member B1 (Rattus norvegicus, UniProt P07943); assay: Inhibition of Wistar rat eye lens aldose reductase-2 using D-L glyceraldehyde as substrate assessed as oxidation of NADPH preincubated for 10 mins followed by substrate addition measured for 4 mins by spectrophotometric analysis
[3] = test system: Aldehyde reductase AKR1A1 (Rattus norvegicus); assay: Inhibition of Wistar rat kidney aldehyde reductase-1 using D-glucuronate as substrate assessed as oxidation of NADPH at 10 uM preincubated for 10 mins followed by substrate addition measured for 4 mins by spectrophotometric analysis relative to control

Row | inhibition [1] [%] | IC50 [2] [nM] | inhibition [3] [%] | Compound
1 | 24 |  |  | O=c1c(/C=C/c2ccc(F)cc2)nc2ccccc2n1Cc1ccc([N+](=O)[O-])cc1
2 | 23 |  |  | O=c1c(N2CCN(CCN3CCOCC3)CC2)nc2ccccc2n1Cc1ccc([N+](=O)[O-])cc1
3 | 32 |  |  | O=c1c(-c2csc3ccccc23)nc2ccccc2n1Cc1ccc([N+](=O)[O-])cc1
4 |  | 1140 | 40 | O=C(O)Cn1c(=O)c(CCc2ccc(F)cc2)nc2ccccc21
5 |  | 143 | 22 | O=C(O)Cn1c(=O)c(CCc2ccccc2)nc2ccccc21
6 |  | 660 | 25 | O=C(O)Cn1c(=O)c(/C=C/c2ccc(F)cc2)nc2cc(Cl)ccc21
7 |  | 362 | 25 | O=C(O)Cn1c(=O)c(/C=C/c2ccc(F)cc2)nc2cc([N+](=O)[O-])ccc21
8 |  | 7530 | 48 | COc1ccc(N2CCN(c3nc4ccccc4n(CC(=O)O)c3=O)CC2)cc1
9 | 30 |  |  | O=c1c(/C=C/c2ccccc2)nc2ccccc2n1Cc1ccc([N+](=O)[O-])cc1
10 |  | 3880 | 35 | O=C(O)Cn1c(=O)c(/C=C/c2ccccc2)nc2ccc(Cl)cc21
11 | 24 |  |  | O=c1c(N2CCN(c3cnccn3)CC2)nc2ccccc2n1Cc1ccc([N+](=O)[O-])cc1
12 |  | 283 | 41 | O=C(O)Cn1c(=O)c(Nc2ccc(F)cc2F)nc2cc([N+](=O)[O-])ccc21
13 |  | 1430 | 47 | O=C(O)Cn1c(=O)c(/C=C/c2ccc(F)cc2)nc2ccccc21
14 | 36.2 |  |  | CC(C)(C)NC(=O)/C=C/c1nc2ccccc2n(Cc2ccc([N+](=O)[O-])cc2)c1=O
15 | 42.9 |  |  | O=c1c(N2CCN(c3cccc(C(F)(F)F)c3)CC2)nc2ccccc2n1Cc1ccc([N+](=O)[O-])cc1
16 | 26 |  |  | COc1ccc(N2CCN(c3nc4ccccc4n(Cc4ccc([N+](=O)[O-])cc4)c3=O)CC2)cc1
17 |  | 1860 | 25 | CC(C)(C)NC(=O)/C=C/c1nc2ccccc2n(CC(=O)O)c1=O
18 |  | 820 | 32 | O=C(O)Cn1c(=O)c(/C=C/c2ccccc2)nc2ccccc21
